ChEMBL document CHEMBL1687709 (Antimicrob Agents Chemother, 2008)

Experiments:
Type in all cases: ADME, organism-based
[1] = Plasma concentration in HIV-infected patient at 480 mg/m2, po administered every 12 hrs for 6 weeks co-administered with 120 mg/m2 of ritonavir and saquinavir measured 12 hrs after last dose; details: human
In short: (§1)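 Step 2 SQV 750 mg/m2 q12h was added by week 4 when LPV IQ was <15. A second 12-h intensive PK study ran after 2 weeks of SQV plus LPV/r (week 6), with plasma predose and at 1, 2, 3, 6 and 12 h. HPLC-UV at 212 nm (LPV 0.100–40, SQV 0.050–20 μg/ml). Noncompartmental AUC, Cmax, Tmax and C12h.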

[2] = Cmax in HIV-infected patient at 480 mg/m2, po administered every 12 hrs for 6 weeks co-administered with 120 mg/m2 of ritonavir and saquinavir; parameters: route oral; details: human, in vivo; in short: as §1
[3] = AUC in HIV-infected patient at 480 mg/m2, po administered every 12 hrs for 6 weeks co-administered with 120 mg/m2 of ritonavir and saquinavir; details: human, plasma; in short: as §1
[4] = Tmax in HIV-infected patient at 480 mg/m2, po administered every 12 hrs for 6 weeks co-administered with 120 mg/m2 of ritonavir and saquinavir; details: human, in vivo; in short: as §1
[5] = Clearance in HIV-infected patient at 400 mg/m2, po administered every 12 hrs for 2 weeks co-administered with 120 mg/m2 of ritonavir; details: human, in vivo, in the assay text read “100 mg/m2 of ritonavir” for “120 mg/m2 of ritonavir”
In short: (§2)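 Treatment-experienced HIV-infected children and adolescents. Without NNRTI: LPV/r 400/100 mg/m2 q12h. With NNRTI: 480/120 mg/m2 q12h. Given as gel capsule or liquid. After 2 weeks, a 12-h intensive PK study followed an observed dose, no standardized meal. Plasma (EDTA) was drawn predose and at 1, 2, 3, 6 and 12 h. LPV was measured by HPLC-UV at 212 nm (range 0.100–40 μg/ml). Noncompartmental AUC, Cmax, Tmax, C12h and CL/F.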

[6] = AUC in HIV-infected patient at 400 mg/m2, po administered every 12 hrs for 2 weeks co-administered with 120 mg/m2 of ritonavir; details: human, plasma, in the assay text read “100 mg/m2 of ritonavir” for “120 mg/m2 of ritonavir”; in short: as §2
[7] = Cmax in HIV-infected patient at 400 mg/m2, po administered every 12 hrs for 2 weeks co-administered with 120 mg/m2 of ritonavir; parameters: route oral; details: human, in vivo, in the assay text read “100 mg/m2 of ritonavir” for “120 mg/m2 of ritonavir”; in short: as §2
[8] = Tmax in HIV-infected patient at 400 mg/m2, po administered every 12 hrs for 2 weeks co-administered with 120 mg/m2 of ritonavir; details: human, in vivo, in the assay text read “100 mg/m2 of ritonavir” for “120 mg/m2 of ritonavir”; in short: as §2
[9] = Plasma concentration in HIV-infected patient at 400 mg/m2, po administered every 12 hrs for 2 weeks co-administered with 120 mg/m2 of ritonavir measured 12 hrs after last dose; details: human, in the assay text read “100 mg/m2 of ritonavir” for “120 mg/m2 of ritonavir”; in short: as §2

SMILES	concentration at 12 h [1] [ng/mL]	Cmax [2] [ng/mL]	AUC [3] [ng·h/mL]	Tmax [4] [h]	CL/F [5] [mL/min]	AUC [6] [ng·h/mL]	Cmax [7] [ng/mL]	Tmax [8] [h]	concentration at 12 h [9] [ng/mL]
CC(C)(C)NC(=O)[C@@H]1C[C@@H]2CCCC[C@@H]2CN1C[C@@H](O)[C@H](Cc1ccccc1)NC(=O)[C@H](CC(N)=O)NC(=O)c1ccc2ccccc2n1	1820	3600	33700	3	–	–	–	–	–
Cc1cccc(C)c1OCC(=O)N[C@@H](Cc1ccccc1)[C@@H](O)C[C@H](Cc1ccccc1)NC(=O)[C@H](C(C)C)N1CCCNC1=O [LOPINAVIR]	–	–	–	–	43	157000	17200	3	8800
